The source of these data is ChEMBL document CHEMBL4152363, “Andrographolide derivative as STAT3 inhibitor that protects acute liver damage in mice” (Bioorg Med Chem, 2018).

The structures appear in SMILES notation. Bounds are passed on as bounds.

What all share (format): cell-based
Data set [1] addresses T1, Signal transducer and activator of transcription 3 (Homo sapiens, UniProt P40763). Put plainly: Inhibition of IFNgamma-stimulated STAT3 activation in human HeLa cells incubated with IFNgamma for 16 hrs followed by compound addition measured after 24 hrs by luciferase reporter gene assay. A digest of the protocol: (§1)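 AD-293 or HeLa cells in DMEM/10% FBS stimulated with 20 pg/mL IFN-γ; compound treatment 24 h; luciferase activity measured in cell extracts; EC50 derived.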

A short description of data set [2]: (§2) Cytotoxicity against human AD293 cells. The conditions noted are these: AD293 cells. A digest of the protocol:
(§3)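 AD-293 or HeLa cells grown in high-glucose DMEM with 10% FBS and 1% penicillin-streptomycin; compound exposure 24 h; cytotoxicity reported as CC10.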

The target of data set [3] is T1, Signal transducer and activator of transcription 3. Put plainly: Inhibition of […] activation in human HeLa cells incubated […] for 16 hrs followed by compound addition measured after 4 hrs by luciferase reporter gene assay. The essentials: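 NF-κB pathway in AD-293 or HeLa cells stimulated with 50 ng/mL TNF-α; compound treatment 4 h; luciferase activity read from cell extracts; EC50 derived.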

For data set [4] the target is unchanged. Description: Inhibition of IFNgamma-stimulated STAT3 activation in human AD293 cells incubated with IFNgamma for 16 hrs followed by compound addition measured after 24 hrs by luciferase reporter gene assay. The essentials: as §1
Data set [5] has the same target. Put plainly: Inhibition of IL-6 stimulated STAT3 activation in human AD293 cells incubated with IL-6 for 16 hrs followed by compound addition measured after 6 hrs by luciferase reporter gene assay. A digest of the protocol:
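AD-293 cells stimulated with 2.5 μg/mL IL-6; compound treatment 6 h; luciferase activity read from cell extracts; EC50 derived.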

The target is the same in data set [6]. Put plainly: Inhibition of […] activation in human AD293 cells incubated […] for 16 hrs followed by compound addition measured after 4 hrs by luciferase reporter gene assay.
The subject of the next data set is HeLa. Put plainly: Cytotoxicity against human HeLa cells. The essentials:
as §3

The subject of the next data set is AD293. Described as §2. The conditions noted are these: ad293. A digest of the protocol: as §3

T1 sequence (P40763 whole entry): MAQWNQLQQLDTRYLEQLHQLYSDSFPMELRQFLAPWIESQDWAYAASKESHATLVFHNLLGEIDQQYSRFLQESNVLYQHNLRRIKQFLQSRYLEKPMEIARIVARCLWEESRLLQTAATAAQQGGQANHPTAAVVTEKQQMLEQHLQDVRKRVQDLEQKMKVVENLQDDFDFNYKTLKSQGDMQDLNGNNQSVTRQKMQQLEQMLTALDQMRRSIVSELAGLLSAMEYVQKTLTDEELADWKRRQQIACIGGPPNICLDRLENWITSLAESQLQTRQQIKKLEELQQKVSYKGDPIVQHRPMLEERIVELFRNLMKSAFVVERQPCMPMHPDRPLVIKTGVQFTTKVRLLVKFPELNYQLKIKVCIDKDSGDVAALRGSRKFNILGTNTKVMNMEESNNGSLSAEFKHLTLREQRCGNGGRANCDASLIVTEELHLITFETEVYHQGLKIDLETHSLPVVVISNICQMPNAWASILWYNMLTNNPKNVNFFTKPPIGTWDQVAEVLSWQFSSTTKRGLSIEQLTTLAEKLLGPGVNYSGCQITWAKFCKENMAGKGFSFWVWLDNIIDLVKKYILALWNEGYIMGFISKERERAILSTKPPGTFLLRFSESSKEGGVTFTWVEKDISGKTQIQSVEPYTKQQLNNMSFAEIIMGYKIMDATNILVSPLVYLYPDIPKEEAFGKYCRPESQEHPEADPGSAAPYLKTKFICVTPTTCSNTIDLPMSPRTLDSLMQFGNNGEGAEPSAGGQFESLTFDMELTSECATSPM

For the compound `C=C1CC[C@@H]2[C@](C)(CO[Si](C)(C)C(C)(C)C)[C@H](O)CC[C@@]2(C)[C@@H]1C/C=C1/C(=O)OC[C@@H]1OC(C)=O`, the EC50 in data set [1] turned out to be 9.43 µM; in data set [3], 9.96 µM; in data set [4], 8.15 µM; in data set [5], 3.22 µM; in data set [6], 7.28 µM. Besides, the CC50 in data set [2] came to 6.83 µM. In the data set with HeLa, the CC10 was > 10 µM.

Regarding `C=C1CC[C@H]2[C@@](C)(CCC(=O)[C@@]2(C)CO[Si](C)(C)C(C)(C)C)[C@@H]1C/C=C1/C(=O)OC[C@@H]1OC(C)=O`, the EC50 in data set [1] is 9.33 µM; in data set [3], > 10 µM; in data set [4], 4.75 µM; in data set [5], 4.78 µM; in data set [6], 7.98 µM. In data set [2], this compound yielded a CC50 of 8.23 µM. In addition, in the data set with HeLa, the CC10 was > 10 µM.

In the case of `C=C1CC[C@@H]2[C@](C)(COC(C)=O)[C@H](OC(C)=O)CC[C@@]2(C)[C@@H]1C/C=C1/C(=O)OC[C@H]1O[Si](C)(C)C(C)(C)C`, the EC50 in data set [1] is > 10 µM; in data set [3], > 10 µM; in data set [4], 8.18 µM; in data set [5], > 10 µM; in data set [6], > 10 µM. Further, the CC10 in the data set on AD293 and in the data set on HeLa was > 10 µM throughout.

`CC(=O)OC[C@]1(C)C(=O)CC[C@@]2(C)[C@H](C/C=C3/C(=O)OC[C@@H]3O[Si](C)(C)C(C)(C)C)[C@@]3(CC[C@@H]21)CO3`: the EC50 in data set [1] is > 10 µM; in data set [3] it was 7.05 µM; in data set [4] it was 2.23 µM; in data set [5], 2.56 µM; in data set [6], > 10 µM. Also, the CC10 in the data set on AD293 and in the data set on HeLa was > 10 µM each time.

Turning to `C=C1CC[C@H]2[C@@](C)(CCC(=O)[C@@]2(C)COC(C)=O)[C@@H]1C/C=C1/C(=O)OC[C@@H]1O[Si](C)(C)C(C)(C)C`, the EC50 in data set [1], in data set [3], in data set [4], in data set [5] and in data set [6] was > 10 µM throughout. Moreover, the CC10 in the data set on AD293 and in the data set with HeLa was > 10 µM throughout.

For the compound `CC(=O)O[C@@H]1COC(=O)/C1=C/C[C@@H]1[C@]2(CC[C@@H]3[C@](C)(CO)[C@H](O)CC[C@]31C)CO2`, the EC50 in data set [1] was determined as 9.45 µM; in data set [3], 9.67 µM; in data set [4], 5.11 µM; in data set [5] it was 3.11 µM; in data set [6] it was 9.49 µM. Also, the midpoint of cytotoxicity in data set [2], the CC50, lay at 10.9 µM. For the same compound, the CC10 with HeLa was > 10 µM.

On to `C=C1CC[C@H]2[C@@](C)(CCC(=O)[C@@]2(C)COC(C)=O)[C@@H]1C/C=C1/C(=O)OC[C@H]1O[Si](C)(C)C(C)(C)C`, for which the EC50 in data set [1], in data set [3], in data set [4], in data set [5] and in data set [6] was > 10 µM throughout. Further, the CC10 in the data set on AD293 and in the data set on HeLa was > 10 µM in each case.

With `C[C@@]12CCC(=O)[C@@](C)(CO)[C@H]1CC[C@]1(CO1)[C@H]2C/C=C1/C(=O)OC[C@H]1O`, the EC50 in data set [1], in data set [3], in data set [4], in data set [5] and in data set [6] was > 10 µM each time. For the same compound, the CC10 in the data set with AD293 and in the data set with HeLa was > 10 µM throughout.

Regarding `CC(C)(C)[Si](C)(C)O[C@@H]1COC(=O)/C1=C/C[C@@H]1[C@]2(CC[C@@H]3[C@](C)(CO)[C@H](O)CC[C@]31C)CO2`, the EC50 was > 10 µM in data set [1]; > 10 µM in data set [3]; 3.45 µM in data set [4]; 3.05 µM in data set [5]; > 10 µM in data set [6]. Besides, the CC10 in the data set with AD293 and with HeLa was > 10 µM in each case.

Turning to `C=C1CC[C@@H]2[C@](C)(CO[Si](C)(C)C(C)(C)C)[C@H](O)CC[C@@]2(C)[C@@H]1C/C=C1/C(=O)OC[C@H]1OC(C)=O`, the EC50 in data set [1] is 4.33 µM; in data set [3] it was 8.11 µM; in data set [4], 1.18 µM; in data set [5] it was 2.21 µM; in data set [6], 6.92 µM. This compound returned a CC50 in data set [2] of 7.33 µM. Further, in the data set with HeLa, the CC10 is > 10 µM.

Consider `C=C1CC[C@H]2[C@@](C)(CCC(=O)[C@@]2(C)CO)[C@@H]1C/C=C1/C(=O)OC[C@H]1OC(C)=O`, for which the EC50 in data set [1] is > 10 µM; in data set [3], > 10 µM; in data set [4] it was 7.93 µM; in data set [5], 6.1 µM; in data set [6], > 10 µM. The CC10 with AD293 and with HeLa was > 10 µM throughout.

Turning to `CC(=O)O[C@@H]1COC(=O)/C1=C/C[C@@H]1[C@@]2(CC[C@@H]3[C@](C)(CO)[C@H](O)CC[C@]31C)CO2`, the EC50 in data set [1] was > 10 µM; in data set [3], 7.54 µM; in data set [4] it was 2.6 µM; in data set [5], 3.04 µM; in data set [6] it was 8.51 µM. Also, the CC10 with AD293 and in the data set on HeLa was > 10 µM throughout.

On to `CC(=O)OC[C@]1(C)C(=O)CC[C@@]2(C)[C@H](C/C=C3/C(=O)OC[C@H]3O[Si](C)(C)C(C)(C)C)[C@@]3(CC[C@@H]21)CO3`, for which the EC50 in data set [1] was > 10 µM; in data set [3] it was > 10 µM; in data set [4], 5.81 µM; in data set [5] it was 7.98 µM; in data set [6], > 10 µM. Further, the CC10 in the data set with AD293 and in the data set on HeLa was > 10 µM throughout.

For `C=C1CC[C@H]2[C@@](C)(CCC(=O)[C@@]2(C)CO)[C@@H]1C/C=C1/C(=O)OC[C@@H]1O[Si](C)(C)C(C)(C)C`, the EC50 in data set [1], in data set [3], in data set [4], in data set [5] and in data set [6] was > 10 µM throughout. Moreover, the CC10 with AD293 and with HeLa was > 10 µM throughout.

On to `C=C1CC[C@H]2[C@@](C)(CCC(=O)[C@@]2(C)CO)[C@@H]1C/C=C1/C(=O)OC[C@H]1O[Si](C)(C)C(C)(C)C`, for which the EC50 in data set [1], in data set [3], in data set [4], in data set [5] and in data set [6] was > 10 µM each time. The CC10 in the data set on AD293 and in the data set on HeLa was > 10 µM each time.

`C=C1CC[C@H]2[C@@](C)(CCC(=O)[C@@]2(C)CO[Si](C)(C)C(C)(C)C)[C@@H]1C/C=C1/C(=O)OC[C@@H]1O`: the EC50 was > 10 µM in data set [1]; > 10 µM in data set [3]; 4.72 µM in data set [4]; 4.34 µM in data set [5]; > 10 µM in data set [6]. Moreover, the CC10 in the data set with AD293 and with HeLa was > 10 µM throughout.

For the compound `C=C1CC[C@@H]2[C@](C)(CO)[C@H](O)CC[C@@]2(C)[C@@H]1C/C=C1/C(=O)OC[C@@H]1O[Si](C)(C)C(C)(C)C`, the EC50 in data set [1], in data set [3], in data set [4], in data set [5] and in data set [6] was > 10 µM throughout. The CC10 with AD293 and with HeLa was > 10 µM each time.

With `C=C1CC[C@@H]2[C@](C)(COC(C)=O)[C@H](OC(C)=O)CC[C@@]2(C)[C@@H]1C/C=C1/C(=O)OC[C@@H]1O[Si](C)(C)C(C)(C)C`, the EC50 in data set [1], in data set [3], in data set [4], in data set [5] and in data set [6] was > 10 µM each time. Also, the CC10 in the data set on AD293 and with HeLa was > 10 µM throughout.

On to `CC(C)(C)[Si](C)(C)OC[C@]1(C)C(=O)CC[C@@]2(C)[C@H](C/C=C3/C(=O)OC[C@H]3O[Si](C)(C)C(C)(C)C)[C@]3(CC[C@@H]21)CO3`, for which the EC50 in data set [1] is > 10 µM; in data set [3] it was > 10 µM; in data set [4] it was 4.4 µM; in data set [5] it was > 10 µM; in data set [6] it was > 10 µM. Further, the CC10 in the data set on AD293 and in the data set with HeLa was > 10 µM in each case.

Regarding `CC(=O)OC[C@]1(C)C(=O)CC[C@@]2(C)[C@H](C/C=C3/C(=O)OC[C@@H]3O[Si](C)(C)C(C)(C)C)[C@]3(CC[C@@H]21)CO3`, the EC50 in data set [1] is > 10 µM; in data set [3], 9.91 µM; in data set [4], 2.55 µM; in data set [5] it was 2.65 µM; in data set [6] it was > 10 µM. The CC10 with AD293 and in the data set with HeLa was > 10 µM in each case.

For the compound `C=C1CC[C@@H]2[C@](C)(CO)[C@H](O)CC[C@@]2(C)[C@@H]1C/C=C1/C(=O)OC[C@H]1O` [ANDROGRAPHOLIDE], the EC50 in data set [1], in data set [3], in data set [4], in data set [5] and in data set [6] was > 10 µM in each case. The CC10 with AD293 and in the data set with HeLa was > 10 µM throughout.

Take `C=C1CC[C@H]2[C@@](C)(CCC(=O)[C@@]2(C)CO)[C@@H]1C/C=C1/C(=O)OC[C@@H]1OC(C)=O`: the EC50 in data set [1], in data set [3], in data set [4], in data set [5] and in data set [6] was > 10 µM throughout. Moreover, the CC10 with AD293 and in the data set on HeLa was > 10 µM throughout.
